For 13 compounds, zone of inhibition results are on record in ChEMBL document CHEMBL1782031, “Urea/thiourea derivatives of quinazolinone-lysine conjugates: synthesis and structure-activity relationships of a new series of antimicrobials” (2011).

One assay deals with Pseudomonas fluorescens. Briefly: Antibacterial activity against Pseudomonas fluorescens at 10 ug/disc after 24 hrs by disc diffusion method. Type of assay: functional. The note with it: read-out: DIZ. Put shortly: (§1)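 Disc diffusion assay. Discs were held at 4 °C for 2 h so the compounds could diffuse, then incubated at 28 °C. Inhibition zone diameters were measured in mm after 24 h. Each compound was tested in triplicate.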
In the case of `Cc1ccccc1NC(=S)NCCCC[C@H](NC(=O)CCc1nc2ccccc2c(=O)[nH]1)C(=O)O`, the zone of inhibition at 10 µg/disc amounted to 25 mm.
`O=C(CCc1nc2ccccc2c(=O)[nH]1)N[C@@H](CCCCNC(=S)Nc1cccc(F)c1)C(=O)O`: the zone of inhibition at 10 µg/disc is 34 mm.
For `Cc1cc(F)ccc1NC(=S)NCCCC[C@H](NC(=O)CCCc1nc2ccccc2c(=O)[nH]1)C(=O)O`, the zone of inhibition at 10 µg/disc came to 34 mm.
With `Cc1ccccc1NC(=S)NCCCC[C@H](NC(=O)CCCc1nc2ccccc2c(=O)[nH]1)C(=O)O`, the zone of inhibition at 10 µg/disc was found to be 25 mm.
As to `O=C(CCCc1nc2ccccc2c(=O)[nH]1)N[C@@H](CCCCNC(=S)Nc1cccc(F)c1)C(=O)O`, the zone of inhibition at 10 µg/disc came to 32 mm.
Still for that read-out and setting: in the case of `COC(=O)[C@H](CCCCNC(C)=O)NC(=O)CCc1nc2ccccc2c(=O)[nH]1` it was 12 mm; in that of `COC(=O)[C@H](CCCCNC(C)=O)NC(=O)CCCc1nc2ccccc2c(=O)[nH]1`, 7 mm; in that of `CC(=O)NCCCC[C@H](NC(=O)CCc1nc2ccccc2c(=O)[nH]1)C(=O)O`, 13 mm.
Consider `CC(=O)NCCCC[C@H](NC(=O)CCCc1nc2ccccc2c(=O)[nH]1)C(=O)O`, for which the zone of inhibition at 10 µg/disc stood at 10 mm.
For `COC(=O)[C@H](CCCCNS(C)(=O)=O)NC(=O)CCc1nc2ccccc2c(=O)[nH]1`, the zone of inhibition at 10 µg/disc is 9 mm.
`COC(=O)[C@H](CCCCNS(C)(=O)=O)NC(=O)CCCc1nc2ccccc2c(=O)[nH]1`: the zone of inhibition at 10 µg/disc amounted to 11 mm.
Take `CS(=O)(=O)NCCCC[C@H](NC(=O)CCc1nc2ccccc2c(=O)[nH]1)C(=O)O`: the zone of inhibition at 10 µg/disc was found to be 12 mm.
For the compound `CS(=O)(=O)NCCCC[C@H](NC(=O)CCCc1nc2ccccc2c(=O)[nH]1)C(=O)O`, the zone of inhibition at 10 µg/disc came out at 12 mm.

For another assay, the system named is Xanthomonas oryzae. Put plainly: Antibacterial activity against Xanthomonas oryzae at 10 ug/disc after 24 hrs by disc diffusion method. The note with it: read-out: DIZ. It is filed as functional.
As to `Cc1ccccc1NC(=S)NCCCC[C@H](NC(=O)CCc1nc2ccccc2c(=O)[nH]1)C(=O)O`, the zone of inhibition at 10 µg/disc was 28 mm.
For the compound `O=C(CCc1nc2ccccc2c(=O)[nH]1)N[C@@H](CCCCNC(=S)Nc1cccc(F)c1)C(=O)O`, the zone of inhibition at 10 µg/disc was found to be 36 mm.
Regarding `Cc1cc(F)ccc1NC(=S)NCCCC[C@H](NC(=O)CCCc1nc2ccccc2c(=O)[nH]1)C(=O)O`, the zone of inhibition at 10 µg/disc was 33 mm.
As to `Cc1ccccc1NC(=S)NCCCC[C@H](NC(=O)CCCc1nc2ccccc2c(=O)[nH]1)C(=O)O`, the zone of inhibition at 10 µg/disc turned out to be 25 mm.
Turning to `O=C(CCCc1nc2ccccc2c(=O)[nH]1)N[C@@H](CCCCNC(=S)Nc1cccc(F)c1)C(=O)O`, the zone of inhibition at 10 µg/disc was 34 mm.
Same read-out and setting: in the case of `COC(=O)[C@H](CCCCNC(C)=O)NC(=O)CCc1nc2ccccc2c(=O)[nH]1` it was 12 mm; in that of `COC(=O)[C@H](CCCCNC(C)=O)NC(=O)CCCc1nc2ccccc2c(=O)[nH]1`, 8 mm.
Turning to `CC(=O)NCCCC[C@H](NC(=O)CCc1nc2ccccc2c(=O)[nH]1)C(=O)O`, the zone of inhibition at 10 µg/disc worked out at 14 mm.
Consider `CC(=O)NCCCC[C@H](NC(=O)CCCc1nc2ccccc2c(=O)[nH]1)C(=O)O`, for which the zone of inhibition at 10 µg/disc stood at 12 mm.
As to `COC(=O)[C@H](CCCCNS(C)(=O)=O)NC(=O)CCc1nc2ccccc2c(=O)[nH]1`, the zone of inhibition at 10 µg/disc is 11 mm.
For `COC(=O)[C@H](CCCCNS(C)(=O)=O)NC(=O)CCCc1nc2ccccc2c(=O)[nH]1`, the zone of inhibition at 10 µg/disc is 11 mm.
The same measure, in the same setting: in the case of `CS(=O)(=O)NCCCC[C@H](NC(=O)CCc1nc2ccccc2c(=O)[nH]1)C(=O)O` it was 10 mm.
For `CS(=O)(=O)NCCCC[C@H](NC(=O)CCCc1nc2ccccc2c(=O)[nH]1)C(=O)O`, the zone of inhibition at 10 µg/disc turned out to be 10 mm.

A further assay has as its system Escherichia coli. Put plainly: Antibacterial activity against Escherichia coli at 10 ug/disc after 24 hrs by disc diffusion method. The note with it: read-out: DIZ. It is filed as functional. Put shortly:
as §1
(In general: Agar diffusion results depend on both activity and mobility in agar.)
With `Cc1ccccc1NC(=S)NCCCC[C@H](NC(=O)CCc1nc2ccccc2c(=O)[nH]1)C(=O)O`, the zone of inhibition at 10 µg/disc was 23 mm.
Take `O=C(CCc1nc2ccccc2c(=O)[nH]1)N[C@@H](CCCCNC(=S)Nc1cccc(F)c1)C(=O)O`: the zone of inhibition at 10 µg/disc stood at 38 mm.
Turning to `Cc1cc(F)ccc1NC(=S)NCCCC[C@H](NC(=O)CCCc1nc2ccccc2c(=O)[nH]1)C(=O)O`, the zone of inhibition at 10 µg/disc came out at 34 mm.
With `Cc1ccccc1NC(=S)NCCCC[C@H](NC(=O)CCCc1nc2ccccc2c(=O)[nH]1)C(=O)O`, the zone of inhibition at 10 µg/disc is 24 mm.
For `O=C(CCCc1nc2ccccc2c(=O)[nH]1)N[C@@H](CCCCNC(=S)Nc1cccc(F)c1)C(=O)O`, the zone of inhibition at 10 µg/disc stood at 32 mm.
In the case of `COC(=O)[C@H](CCCCNC(C)=O)NC(=O)CCc1nc2ccccc2c(=O)[nH]1`, the zone of inhibition at 10 µg/disc was 10 mm.
As to `COC(=O)[C@H](CCCCNC(C)=O)NC(=O)CCCc1nc2ccccc2c(=O)[nH]1`, the zone of inhibition at 10 µg/disc was 9 mm.
Consider `CC(=O)NCCCC[C@H](NC(=O)CCc1nc2ccccc2c(=O)[nH]1)C(=O)O`, for which the zone of inhibition at 10 µg/disc worked out at 10 mm.
As for `CC(=O)NCCCC[C@H](NC(=O)CCCc1nc2ccccc2c(=O)[nH]1)C(=O)O`, the zone of inhibition at 10 µg/disc was determined as 11 mm.
With `COC(=O)[C@H](CCCCNS(C)(=O)=O)NC(=O)CCc1nc2ccccc2c(=O)[nH]1`, the zone of inhibition at 10 µg/disc turned out to be 6 mm.
On to `COC(=O)[C@H](CCCCNS(C)(=O)=O)NC(=O)CCCc1nc2ccccc2c(=O)[nH]1`, for which the zone of inhibition at 10 µg/disc is 9 mm.
In the case of `CS(=O)(=O)NCCCC[C@H](NC(=O)CCc1nc2ccccc2c(=O)[nH]1)C(=O)O`, the zone of inhibition at 10 µg/disc turned out to be 9 mm.
Regarding `CS(=O)(=O)NCCCC[C@H](NC(=O)CCCc1nc2ccccc2c(=O)[nH]1)C(=O)O`, the zone of inhibition at 10 µg/disc came out at 11 mm.

In another assay the test system is Bacillus subtilis. Briefly: Antibacterial activity against Bacillus subtilis at 10 ug/disc after 24 hrs by disc diffusion method. It is filed as functional. The note with it: read-out: DIZ. Put shortly: as §1
On to `Cc1ccccc1NC(=S)NCCCC[C@H](NC(=O)CCc1nc2ccccc2c(=O)[nH]1)C(=O)O`, for which the zone of inhibition at 10 µg/disc was found to be 23 mm.
In the case of `O=C(CCc1nc2ccccc2c(=O)[nH]1)N[C@@H](CCCCNC(=S)Nc1cccc(F)c1)C(=O)O`, the zone of inhibition at 10 µg/disc turned out to be 36 mm.
As for `Cc1cc(F)ccc1NC(=S)NCCCC[C@H](NC(=O)CCCc1nc2ccccc2c(=O)[nH]1)C(=O)O`, the zone of inhibition at 10 µg/disc is 33 mm.
As for `Cc1ccccc1NC(=S)NCCCC[C@H](NC(=O)CCCc1nc2ccccc2c(=O)[nH]1)C(=O)O`, the zone of inhibition at 10 µg/disc came to 23 mm.
Regarding `O=C(CCCc1nc2ccccc2c(=O)[nH]1)N[C@@H](CCCCNC(=S)Nc1cccc(F)c1)C(=O)O`, the zone of inhibition at 10 µg/disc was 34 mm.
Take `COC(=O)[C@H](CCCCNC(C)=O)NC(=O)CCc1nc2ccccc2c(=O)[nH]1`: the zone of inhibition at 10 µg/disc stood at 9 mm.
Turning to `COC(=O)[C@H](CCCCNC(C)=O)NC(=O)CCCc1nc2ccccc2c(=O)[nH]1`, the zone of inhibition at 10 µg/disc stood at 8 mm.
With `CC(=O)NCCCC[C@H](NC(=O)CCc1nc2ccccc2c(=O)[nH]1)C(=O)O`, the zone of inhibition at 10 µg/disc amounted to 11 mm.
For the compound `CC(=O)NCCCC[C@H](NC(=O)CCCc1nc2ccccc2c(=O)[nH]1)C(=O)O`, the zone of inhibition at 10 µg/disc turned out to be 10 mm.
Regarding `COC(=O)[C@H](CCCCNS(C)(=O)=O)NC(=O)CCc1nc2ccccc2c(=O)[nH]1`, the zone of inhibition at 10 µg/disc was found to be 8 mm.
Still for that read-out and setting: next, `COC(=O)[C@H](CCCCNS(C)(=O)=O)NC(=O)CCCc1nc2ccccc2c(=O)[nH]1`: 11 mm.
On the same count and under the same terms, in the case of `CS(=O)(=O)NCCCC[C@H](NC(=O)CCc1nc2ccccc2c(=O)[nH]1)C(=O)O` it was 9 mm; in that of `CS(=O)(=O)NCCCC[C@H](NC(=O)CCCc1nc2ccccc2c(=O)[nH]1)C(=O)O`, 12 mm.

Test system in another assay: not listed separately
Briefly: Antibacterial activity against Xanthomonas campestris pvs. at 10 ug/disc after 24 hrs by disc diffusion method. Type of assay: functional. As to conditions: read-out: DIZ. The method, boiled down: as §1
As to `Cc1ccccc1NC(=S)NCCCC[C@H](NC(=O)CCc1nc2ccccc2c(=O)[nH]1)C(=O)O`, the zone of inhibition at 10 µg/disc was found to be 28 mm.
Consider `O=C(CCc1nc2ccccc2c(=O)[nH]1)N[C@@H](CCCCNC(=S)Nc1cccc(F)c1)C(=O)O`, for which the zone of inhibition at 10 µg/disc came to 36 mm.
On the same count and under the same terms, in the case of `Cc1cc(F)ccc1NC(=S)NCCCC[C@H](NC(=O)CCCc1nc2ccccc2c(=O)[nH]1)C(=O)O` it was 32 mm.
As to `Cc1ccccc1NC(=S)NCCCC[C@H](NC(=O)CCCc1nc2ccccc2c(=O)[nH]1)C(=O)O`, the zone of inhibition at 10 µg/disc was 26 mm.
As for `O=C(CCCc1nc2ccccc2c(=O)[nH]1)N[C@@H](CCCCNC(=S)Nc1cccc(F)c1)C(=O)O`, the zone of inhibition at 10 µg/disc came to 33 mm.
Turning to `COC(=O)[C@H](CCCCNC(C)=O)NC(=O)CCc1nc2ccccc2c(=O)[nH]1`, the zone of inhibition at 10 µg/disc turned out to be 11 mm.
Take `COC(=O)[C@H](CCCCNC(C)=O)NC(=O)CCCc1nc2ccccc2c(=O)[nH]1`: the zone of inhibition at 10 µg/disc worked out at 6 mm.
`CC(=O)NCCCC[C@H](NC(=O)CCc1nc2ccccc2c(=O)[nH]1)C(=O)O`: the zone of inhibition at 10 µg/disc was determined as 12 mm.
On the same count and under the same terms, in the case of `CC(=O)NCCCC[C@H](NC(=O)CCCc1nc2ccccc2c(=O)[nH]1)C(=O)O` it was 14 mm.
Same read-out and setting: in the case of `COC(=O)[C@H](CCCCNS(C)(=O)=O)NC(=O)CCc1nc2ccccc2c(=O)[nH]1` it was 8 mm; in that of `COC(=O)[C@H](CCCCNS(C)(=O)=O)NC(=O)CCCc1nc2ccccc2c(=O)[nH]1`, 12 mm; in that of `CS(=O)(=O)NCCCC[C@H](NC(=O)CCc1nc2ccccc2c(=O)[nH]1)C(=O)O`, 10 mm.
The same measure, in the same setting: in the case of `CS(=O)(=O)NCCCC[C@H](NC(=O)CCCc1nc2ccccc2c(=O)[nH]1)C(=O)O` it was 11 mm.
